Compound activity deposited in PubChem by Broad Institute.
In the library only some 2.6% were active in any assay of this set; here they are far more common.
FN deposit inh: fibronectin deposition inhibition; AH1F fibroblasts, Alexa488-fibronectin deposition fluorescence, overnight; inhibition, % at 12.6 µM; 0.086% of 350,000 active; AID 743247;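 active = mean inhibition across replicates of 30% or more, regardless of how many single replicates reach that level; inconclusive = mean under 30% yet at least half of replicates reach 30%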;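 also: positive control wells lacked labelled fibronectin entirely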
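Material: AH1F fibroblasts assembling fluorescent fibronectin matrix; amount: 10000 AH1F cells/well; medium: DMEM, 2% serum; reagent: Alexa488-fibronectin, 24 nM final in well; dosing: single compound dose, delivered by pin transfer; incubation: 1 h adhesion, overnight exposure; detection: fluorescence after three HBSS washes, excitation 485 nm, emission 525 nm; measure: fibronectin deposition inhibition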
HIV Env fusion: blocks HIV Env-driven cell-cell fusion. HeLa-JRFL Env/CEM21 cell fusion, luciferase. inhibition, % at 12.3 µM. 1.1% of 360,000 active;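 active = mean replicate inhibition score of at least 50 and every replicate individually at or above 50; inconclusive = only one of the two criteria met; inactive = mean below 50 and not all replicates reaching 50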;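 also: 0% = plate neutral controls and 100% = maraviroc near 300 nM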
S100A4 inh HTS: S100A4-myosin IIA interaction inhibition | S100A4/TAMRA-MyoIIA peptide fluorescence polarization | inhibition, % at 10.7 µM | 0.14% of 360,000 active;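 active = mean inhibition of at least 70% across replicates, with every replicate also reaching that level; inconclusive = mean inhibition reaches 70% but some replicates fall short; inactive = mean inhibition below 70%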
Target sequence (P26447 whole entry, looked up): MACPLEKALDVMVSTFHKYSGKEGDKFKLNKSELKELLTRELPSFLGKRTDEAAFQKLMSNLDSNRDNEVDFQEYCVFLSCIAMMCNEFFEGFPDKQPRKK
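Assay system: human S100A4 monomer with TAMRA-labelled myosin IIA peptide / Buffer or medium: Calcium-containing HEPES buffer, pH 7.2 / Reagent: TAMRA-labelled myosin IIA heavy-chain peptide probe, 5 nM / Compound: one dose per compound / Timing: polarization read 5 min after assay mix addition, stable 5–60 min / Benchmarks: neutral control DMSO, positive control TFP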
rRNA inh HTS: inhibitors of bacterial rRNA selective over humanized ribosomes; 1.6% of 350,000 active; E. coli WT GFP vs humanized-ribosome RFP mutants, fluorescence, 24 h; stronger effect = lower value; DMSO median 0, no signal -100; AID 720706; GFP signal change (wild-type ribosome), % (test concentration not listed);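 active = significant combined selectivity score with lowered wild-type GFP, culture density cut under 30%, mutant RFP and density less affected; inactive = any of these conditions unmet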
miR122 inh: inhibitors of miR-122 in Huh7 cells. 0.3% of 340,000 active. activation (reporter increase), % at 12.5 µM. Huh7 miR-122 Renilla luciferase sensor, 48 h; neutral wells = 0, positive control = 100;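 active = mean replicate activation score at least 90 and every replicate individually at or above 90; inconclusive = only one of the two criteria met; inactive = neither criterion met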;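 also: higher luciferase means less miR-122 activity so hits act as miR-122 inhibitors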
Vif inh: HIV Vif inhibition | HEK293T cells, Vif self-association by quenched fluorescence, imaging, 24 h | inhibition, % at 7.49 µM | 0.35% of 340,000 active | AID 602346; in the data active = inhibition above about 50%, passing the limit was not always enough; inconclusive = no clear call, values can overlap the other calls; inactive = below about 31%
The depositor's hits bear a star; u = inconclusive; x = no result given; [ ] = another dose, or the depositor's remark.

SMILES	FN deposit inh	HIV Env fusion	S100A4 inh HTS	rRNA inh HTS	miR122 inh	Vif inh
O=[N+]([O-])c1cccnc1N1CCCCC1	x	-49	x	x	-3	-4
CCCc1c(O)nc(SC2CC(=O)N(c3ccc(OC)cc3)C2=O)[nH]c1=O (stereo not given)	-4	-177	-2	10	x	-2
COc1ccc(C)cc1NS(=O)(=O)c1cc(C)ccc1C	3	5	x	x	87	x
CCOC(=O)C1=C(C)NC(C)=C(C(=O)OCC)C1C(=O)OCC(=O)NC(C)C	3	26	7	5	-8	5
C/C(N)=C(/C#N)C(=O)COC(=O)c1ccccc1O	x	x	x	x	x	-11
COC(=O)c1ccc2nc(NC(=O)CSCC(=O)OCC(=O)c3ccccc3)sc2c1	6	15	-2	6	-1	-11
CCc1nc2ccc(C(=O)N3CCN(C(=O)c4ccco4)CC3)cn2c1N(C)C(=O)COc1ccccc1	-2	-148	0	7	97*	4
CCOC(=O)/C(C#N)=C/c1cc2ccccc2nc1Cl	x	x	2	9	-2	x
CNC(=O)C[C@@H]1CC[C@H]2[C@H](COc3ccc(NC(=O)Nc4ccccc4F)cc3C(=O)N2C)O1	-19	-5[16.7 µM]	5	-1	2[16.7 µM]	x
COc1ccccc1[C@@H]1C(c2ccc(F)cc2)=NN(c2ccccc2)[C@H]1C(=O)N1CCOC1=O	-12	82*	2	6	3	x
CCOc1ccc(NC(=O)c2ccc(F)c(S(=O)(=O)N3CCCC3)c2)cc1	9	14	1	4	3	-21
CCOC(=O)COc1ccc(S(=O)(=O)c2ccc(OCC(=O)OCC)cc2)cc1	x	x	-18	12	-3	120*
O=[N+]([O-])c1ccc(C[n+]2cc(-c3ccccc3)n3c2CCCCC3)cc1	3	1	0	12	6	-1
CCN(Cc1nc2cc(Cl)ccc2c(=O)[nH]1)C(=O)c1cc(C2CC2)nn1-c1ccccc1	1	86*	0	-29	x	-12
COc1ccc(-c2cc(C(=O)N3CCCCCC3)c3ccccc3n2)c(OC)c1	-8	-20	0	-33*	6	8
O=C(CCCc1nc2ccccc2s1)N1CCN(c2ccccc2F)CC1	0	12	-1	-24	-1	3
CCCC#Cc1cnc2c(c1)C(=O)N([C@@H](C)CO)C[C@@H](C)[C@H](CN(C)C(=O)Nc1ccccc1F)O2	x	15[16.7 µM]	5	6	-4[16.7 µM]	x
O=C1c2ccccc2NC(c2cccc([N+](=O)[O-])c2)N1CCc1ccccc1 (stereo not given)	1	-5	-2	-20*	-5	4
CC(C)C(=O)Nc1ccc2c(c1)C(=O)N(C)[C@@H]1CC[C@H](CC(=O)NCC3CC3)O[C@H]1CO2	-2	-17[16.7 µM]	-2	3	-42[16.7 µM]	x
O=C(c1cccs1)N1CCc2ccccc21	x	-49	x	x	-10	-5
N=c1c2c(-c3ccccc3)c(-c3ccccc3)n(Cc3ccco3)c2ncn1CCCN1CCOCC1	4	75*	-10	-21	x	4
COc1ccc(Cn2c(=O)c3[nH]cnc3n(-c3ccc(C)cc3)c2=O)cc1	7	7	-2	-20*	x	13
CN1C(=O)c2cc(NC(=O)c3ccccc3Cl)ccc2OC[C@@H]2O[C@@H](CC(=O)NCC(F)(F)F)CC[C@H]21	x	3[16.7 µM]	127*	x	x	x
O=C(C[C@@H]1CC[C@H]2[C@@H](COC[C@H](O)CN2Cc2ccc3c(c2)OCO3)O1)Nc1ccc(-c2ccccc2)cc1	1	15[16.7 µM]	12	3	-4[16.7 µM]	x
O=C(C[C@@H]1C[C@H]2c3cc(NC(=O)c4cccnc4)ccc3O[C@H]2[C@H](CO)O1)NCc1ccccc1	0	-5[16.7 µM]	13	-6	7[16.7 µM]	x
SMILES	FN deposit inh	HIV Env fusion	S100A4 inh HTS	rRNA inh HTS	miR122 inh	Vif inh
COc1ccc(OC)c(-c2cc(C3CCN(c4cc(Cl)nc(N)n4)CC3)[nH]n2)c1	1	63*	x	x	-46	-22
COc1ccc(S(=O)(=O)NNC(=S)NCCc2ccccc2)c(OC)c1	x	-34	-12	-25*	x	-7
CN(C)c1ccc(/C=C2\SC(N3CCCCC3)=NC2=O)cc1	0	-35	0	3	4	196*
O=C(C[C@H]1C[C@@H]2c3cc(NC(=O)NC4CCCCC4)ccc3O[C@@H]2[C@@H](CO)O1)NCc1ccccc1	-4	23[16.7 µM]	8	-4	-3[16.7 µM]	x
O=C(/C=C/c1ccccc1)Nc1ncn[nH]1	x	x	-3	7	-6	59*
Cc1cccc(OCc2nnc(SCC(=O)Nc3nccs3)o2)c1	-10	7	0	-41*	x	-9
CCN(C(=O)CCS(=O)(=O)c1cc2c(cc1Cl)NC(=O)CO2)c1ccccc1	-3	72*	-1	-4	-5	2
O=[N+]([O-])c1cccc(N/N=C/c2cccc(O)c2O)c1	6	-13	-4	-8	x	64*
O=C(Nc1cccc(NC(=O)c2cccs2)c1)c1ccc(F)cc1	1	-3	2	-28*	29	-6
COc1ccc(/C=N/Nc2cc(C)nc3ccc(OC)cc23)c(OC)c1	-3	-29	-2	-50	x	92*
C[C@@H]1CN([C@H](C)CO)C(=O)c2cccc(NC(=O)CCCCCC(=O)Nc3ccccc3N)c2O[C@@H]1CN(C)Cc1ccccc1	x	x	-7	1	x	x
COC(=O)c1ccc2nc(-c3ccc(C)cc3)c(Cc3ccc(C)cc3)n2c1	0	-24	-2	-2	x	x
OCC[C@@H]1C[C@@H](O)[C@H](O)[C@]2(OCc3ccccc32)O1	7	69*	2	2	-4	-5
N#CC(CO)(Cc1ccc(OC(F)F)cc1)c1nc2ccccc2[nH]1 (stereo not given)	6	-7	3	-21*	x	-4
CCOC(=O)c1nc(C)sc1-c1ccnn1S(=O)(=O)c1ccc(Cl)cc1Cl	-14	12	0	-29*	x	-14
O=C(NCc1ccccc1Cl)c1ccccc1CCc1ccccc1	3	15	0	-13	x	6
Cc1ccc(OCC(=O)N2CCN(c3nnc(-c4ccc(C)cc4)c4ccccc34)CC2)cc1	14	0	x	x	-20	-29
O=C(Cc1cccs1)N(Cc1cccs1)C1(C(=O)NC2CCCC2)CCCCC1	-8	u	x	x	3	x
C/C=C/c1cnc2c(c1)C(=O)N([C@@H](C)CO)C[C@@H](C)[C@H](CN(C)S(=O)(=O)c1ccccc1)O2	3	12[16.7 µM]	7	-6	-5[16.7 µM]	x
O=C1[C@H](Cc2ccccc2)NCC=CC[C@H](c2ccc(Cl)cc2)N1Cc1ccc(Cl)cc1	-5	110*	23	15	-14	-3
CC(C)NC(=O)Nc1ccc2c(c1)CC(=O)N([C@H](C)CO)C[C@@H](C)[C@@H](CN(C)Cc1ccccc1)O2	x	3[16.7 µM]	4	2	2[16.7 µM]	x
